# Data published in ChEMBL document CHEMBL1148420, “Identification and synthesis of [1,2,4]triazolo[3,4-a]phthalazine derivatives as high-affinity ligands to the alpha 2 delta-1 subunit of voltage gated calcium channel” (Bioorg Med Chem Lett, 2004).
# pIC50: −log10 of the molar value.
# Target: T1, Voltage-dependent calcium channel subunit alpha-2/delta-1 (Homo sapiens, UniProt P54289)
# Test: Binding affinity against alpha-2 delta-1 subunit of voltage gated subunit of Ca+2 channel in human
# Method in brief: (§1)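 [3H]gabapentin displacement binding on A710 membranes (HEK 293 cells stably transfected with human α1B, β3a and α2δ-1b subunits), following a literature method.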
# T1 sequence (P54289 25-956 limits assumed): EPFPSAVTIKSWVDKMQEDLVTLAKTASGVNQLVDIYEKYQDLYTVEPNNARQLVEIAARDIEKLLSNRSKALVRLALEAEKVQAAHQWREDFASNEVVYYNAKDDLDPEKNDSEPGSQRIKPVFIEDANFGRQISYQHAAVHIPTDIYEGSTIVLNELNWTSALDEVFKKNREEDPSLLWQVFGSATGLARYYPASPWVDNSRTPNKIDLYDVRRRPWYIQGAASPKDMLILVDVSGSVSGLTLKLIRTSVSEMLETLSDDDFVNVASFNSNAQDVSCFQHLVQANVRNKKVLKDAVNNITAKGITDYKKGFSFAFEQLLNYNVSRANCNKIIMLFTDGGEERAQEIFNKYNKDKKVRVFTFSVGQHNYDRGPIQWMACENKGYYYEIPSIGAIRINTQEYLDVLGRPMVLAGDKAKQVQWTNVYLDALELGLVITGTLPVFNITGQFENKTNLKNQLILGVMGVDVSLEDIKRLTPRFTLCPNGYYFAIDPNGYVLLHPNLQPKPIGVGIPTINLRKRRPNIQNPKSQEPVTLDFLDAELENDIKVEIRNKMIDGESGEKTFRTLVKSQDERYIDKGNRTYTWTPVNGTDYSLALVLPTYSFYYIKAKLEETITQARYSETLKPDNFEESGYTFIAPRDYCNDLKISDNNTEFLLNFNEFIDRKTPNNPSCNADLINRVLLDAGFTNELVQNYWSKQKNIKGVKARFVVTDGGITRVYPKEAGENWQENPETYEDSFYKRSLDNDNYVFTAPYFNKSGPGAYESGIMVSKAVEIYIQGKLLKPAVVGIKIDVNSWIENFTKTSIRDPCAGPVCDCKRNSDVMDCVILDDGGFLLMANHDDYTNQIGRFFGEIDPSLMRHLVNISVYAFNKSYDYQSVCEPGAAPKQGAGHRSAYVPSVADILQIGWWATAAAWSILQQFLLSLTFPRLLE
# T1 sequence (P54289 957-1103 limits assumed): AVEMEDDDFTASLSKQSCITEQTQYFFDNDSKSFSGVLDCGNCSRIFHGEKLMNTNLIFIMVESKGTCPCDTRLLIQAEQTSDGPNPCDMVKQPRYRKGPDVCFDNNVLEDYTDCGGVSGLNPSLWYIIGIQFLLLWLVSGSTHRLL
row,pIC50,SMILES
1,6.71,c1ccc(CCNCc2cccc(COc3nn4c(-c5ccccc5)nnc4c4ccccc34)n2)cc1
2,6.94,COc1cccc(CCNCc2cccc(COc3nn4c(C(F)(F)F)nnc4c4ccccc34)n2)c1
3,6.08,COc1ccc(CCNCc2cccc(COc3nn4c(C(F)(F)F)nnc4c4ccccc34)n2)cc1
4,6.62,CCc1nnc2c3ccccc3c(OCc3cccc(CNCCc4ccccc4)n3)nn12
5,6.71,CSc1nnc2c3ccccc3c(OCc3cccc(CNCCc4ccccc4)n3)nn12
6,6.64,c1ccc(CCNCc2cccc(COc3nn4cnnc4c4ccccc34)n2)cc1
7,6.54,Fc1ccccc1CCNCc1cccc(COc2nn3c(C(F)(F)F)nnc3c3ccccc23)n1
8,6.84,c1ccc(CCNCc2cccc(COc3nn4c(C5CCCCC5)nnc4c4ccccc34)n2)cc1
9,6.66,Cc1cc(-c2nnc3c4ccccc4c(OCc4cccc(CNCCc5ccccc5)n4)nn23)no1
10,6.84,Cc1nnc2c3ccccc3c(OCc3cccc(CNCCc4ccccc4)n3)nn12
11,6.88,COCc1nnc2c3ccccc3c(OCc3cccc(CNCCc4ccccc4)n3)nn12
12,6.47,CC(C)c1nnc2c3ccccc3c(OCc3cccc(CNCCc4ccccc4)n3)nn12
13,6.57,c1ccc(CCNCc2cccc(COc3nn4c(C5CC5)nnc4c4ccccc34)n2)cc1
14,7.14,FC(F)(F)c1nnc2c3ccccc3c(OCc3cccc(CNCCc4ccccc4)n3)nn12

# Target: T1, Voltage-dependent calcium channel subunit alpha-2/delta-1
# Test: Binding affinity against alpha2 delta-1 subunit of voltage-gated calcium channel in human.
# Method in brief: as §1
row,pIC50,SMILES
1,7.52,[3H]c1cccc(CCN[C@@H](C)c2cccc(COc3nn4c(C(F)(F)F)nnc4c4ccccc34)n2)c1
2,7.55,C[C@H](NCCc1cccc(Br)c1)c1cccc(COc2nn3c(C(F)(F)F)nnc3c3ccccc23)n1
3,5.00,CN(CCc1ccccc1)Cc1cccc(COc2nn3c(C(F)(F)F)nnc3c3ccccc23)n1
4,6.20,Fc1ccc(CCNCc2cccc(COc3nn4c(C(F)(F)F)nnc4c4ccccc34)n2)cc1
5,7.52,C[C@H](NCCc1ccccc1)c1cccc(COc2nn3c(C(F)(F)F)nnc3c3ccccc23)n1
6,5.00,CC(C)(Cc1ccccc1)NCc1cccc(COc2nn3c(C(F)(F)F)nnc3c3ccccc23)n1
7,6.59,Cc1ccc(CCNCc2cccc(COc3nn4c(C(F)(F)F)nnc4c4ccccc34)n2)cc1
8,6.79,Fc1cccc(CCNCc2cccc(COc3nn4c(C(F)(F)F)nnc4c4ccccc34)n2)c1
9,6.15,C[C@@H](Cc1ccccc1)NCc1cccc(COc2nn3c(C(F)(F)F)nnc3c3ccccc23)n1
10,6.35,Cc1ccccc1CCNCc1cccc(COc2nn3c(C(F)(F)F)nnc3c3ccccc23)n1
11,5.00,C[C@@H](NCCc1ccccc1)c1cccc(COc2nn3c(C(F)(F)F)nnc3c3ccccc23)n1
12,7.82,Cc1cccc(CCNCc2cccc(COc3nn4c(C(F)(F)F)nnc4c4ccccc34)n2)c1
13,6.64,FC(F)(F)c1nnc2c3ccccc3c(OCc3cccc(CNC4C[C@H]4c4ccccc4)n3)nn12 (mixture of isomers)
14,6.76,CC(C)C(NCCc1ccccc1)c1cccc(COc2nn3c(C(F)(F)F)nnc3c3ccccc23)n1 (racemic)
15,5.86,CC(Cc1ccccc1)NCc1cccc(COc2nn3c(C(F)(F)F)nnc3c3ccccc23)n1 (racemic)
16,7.54,Cc1cccc(CCNC(C)c2cccc(COc3nn4c(C(F)(F)F)nnc4c4ccccc34)n2)c1 (racemic)
17,7.44,CC(NCCc1ccccc1)c1cccc(COc2nn3c(C(F)(F)F)nnc3c3ccccc23)n1 (racemic)
18,6.70,CC(CNCc1cccc(COc2nn3c(C(F)(F)F)nnc3c3ccccc23)n1)c1ccccc1 (racemic)
19,6.74,CCC(NCCc1ccccc1)c1cccc(COc2nn3c(C(F)(F)F)nnc3c3ccccc23)n1 (racemic)
